Here are results for 5 compounds from ChEMBL document CHEMBL2010780, “Pyridine Carboxamides: Potent Palm Site Inhibitors of HCV NS5B Polymerase” (ACS Med Chem Lett, 2010).

The source made the active and inactive calls. The calls are words filed in the database; no cut-off is given here. A value given as a limit tells only on which side of the number the result lay.

The subject of data set [1] is Hepacivirus hominis. Description: Ratio of IC50 for Hepatitis C virus subtype 1b BK NS5B Cdelta21 polymerase to IC50 for Hepatitis C virus genotype 1b Con1 NS5B Cdelta21 polymerase.
Data set [2] relates to Hepacivirus hominis. Description: Ratio of IC50 for Hepatitis C virus subtype 1a H77 NS5B Cdelta21 polymerase to IC50 for Hepatitis C virus genotype 1b Con1 NS5B Cdelta21 polymerase.
In data set [3] the test system is Hepatitis C virus. Nature of the data set: Ratio of IC50 for Hepatitis C virus genotype 1b Con1 NS5B Cdelta21 polymerase thumb site 1 P495L mutant to IC50 for Hepatitis C virus genotype 1b Con1 NS5B Cdelta21 polymerase. Also on record: species or system Hepacivirus hominis.
Data set [4] relates to Hepatitis C virus. Nature of the data set: Ratio of IC50 for Hepatitis C virus genotype 1b Con1 NS5B Cdelta21 polymerase palm site 1 M414T mutant to IC50 for Hepatitis C virus genotype 1b Con1 NS5B Cdelta21 polymerase. Set-up: species or system Hepacivirus hominis.
The test system of data set [5] is Hepatitis C virus genotype 4. Nature of the data set: Inhibition of Hepatitis C virus genotype 4 NS5B Cdelta21 polymerase up to 10 uM.
Data set [6] relates to Hepatitis C virus. Nature of the data set: Ratio of IC50 for Hepatitis C virus genotype 1b Con1 NS5B Cdelta21 polymerase palm site 2 C316Y mutant to IC50 for Hepatitis C virus genotype 1b Con1 NS5B Cdelta21 polymerase. Also on record: species or system Hepacivirus hominis.
The subject of data set [7] is Hepatitis C virus. Nature of the data set: Ratio of IC50 for Hepatitis C virus genotype 1b Con1 NS5B Cdelta21 polymerase thumb site 2 M423T mutant to IC50 for Hepatitis C virus genotype 1b Con1 NS5B Cdelta21 polymerase. Also on record: species or system Hepacivirus hominis.
The test system of data set [8] is Hepatitis C virus. Nature of the data set: Ratio of IC50 for Hepatitis C virus genotype 1b Con1 NS5B Cdelta21 polymerase palm site 2 C316N mutant to IC50 for Hepatitis C virus genotype 1b Con1 NS5B Cdelta21 polymerase. Set-up: species or system Hepacivirus hominis.
Data set [9] concerns Hepatitis C virus genotype 3. Nature of the data set: Inhibition of Hepatitis C virus genotype 3 NS5B Cdelta21 polymerase up to 10 uM.
For data set [10], the system named is Hepatitis C virus genotype 2. Description: Inhibition of Hepatitis C virus genotype 2 NS5B Cdelta21 polymerase up to 10 uM.
Data set [11] deals with Hepatitis C virus. Description: Ratio of IC50 for Hepatitis C virus genotype 1b Con1 NS5B Cdelta21 polymerase palm site 1 G554D mutant to IC50 for Hepatitis C virus genotype 1b Con1 NS5B Cdelta21 polymerase. Also on record: species or system Hepacivirus hominis.
A short description of data set [12]: Cytotoxicity against human HuH7 cells after 3 days by MTS assay. In kind it is cell-based, Huh-7. The method, boiled down: (§1)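 Each value is the mean of duplicate experiments run on two separate weighings of compound.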
In data set [13] the test system is Hepatitis C virus. Nature of the data set: Antiviral activity against Hepatitis C virus genotype 1b Con1 infected in human HuH7 cells assessed as inhibition of viral RNA replication after 3 by real time PCR analysis. In kind it is functional, organism-based, Hepacivirus hominis, Huh-7. The conditions noted are these: Hepatitis C virus, Con1, Huh-7; read-out: EC50. The method, boiled down:
as §1
In general terms: Quantitative PCR measures a nucleic acid by following its amplification.

Data set [14] is described as follows: Inhibition of Hepatitis C virus genotype 1b Con1 NS5B Cdelta21 polymerase assessed as incorporation of [33P]-CTP into heteropolymer RNA template after 2 hrs. The following applies: Con1, 2 h. Also on record: species or system Hepacivirus hominis. The method, boiled down:
as §1

Data set [15] deals with Hepatitis C virus. Description: Inhibition of Hepatitis C virus genotype 1b Con1 NS5B Cdelta21 polymerase-mediated RNA synthesis at elongation phase after 22 hrs by single round elongation assay. The following applies: Hepacivirus hominis. The method, boiled down: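 Single-cycle assay measuring elongation from NS5B enzyme–primer–template complexes that were preformed before elongation.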

Data set [16] can be described thus: Ratio of CC50 for human HuH7 cells to EC50 for Hepatitis C virus genotype 1b Con1. Also on record: species or system Huh-7.
For data set [17], the system named is Hepatitis C virus. Description: Inhibition of Hepatitis C virus genotype 1b Con1 NS5B Cdelta21 polymerase-mediated RNA synthesis at initiation phase after 15 mins by primer extension assay. The conditions noted are these: Hepacivirus hominis.

As for `CNC(=O)c1c(-c2ccc(F)cc2)oc2cc(N(CCO)S(C)(=O)=O)c(C3CC3)cc12` [NESBUVIR], the Ratio IC50 in the data set with Hepacivirus hominis [1] is 6; in the data set with Hepacivirus hominis [2] it was 1; with Hepatitis C virus [3] it was 1; in the data set with Hepatitis C virus [4], 1.5; in the data set with Hepatitis C virus [6] it was 50; in the data set with Hepatitis C virus [7], 1. In addition, the results for the “Ratio IC50” value in the data set with Hepatitis C virus [8] and with Hepatitis C virus [11] were 3 and 1, respectively. Further, the inhibition entry in [5], in data set [9] and in [10] was “inactive” each time.

For the compound `Cc1ncccc1C(=O)Nc1ccc(C(C)C)cc1N1CCN(c2ncnc3[nH]ccc23)CC1`, in data set [12], the CC50 at 72 h was greater than 10000 nM. Moreover, the Ratio IC50 in the data set on Hepacivirus hominis [1] is 27; in the data set on Hepacivirus hominis [2], 270; in the data set with Hepatitis C virus [3], 1; in the data set on Hepatitis C virus [4], 27; in the data set with Hepatitis C virus [6], greater than 300; in the data set on Hepatitis C virus [7], 1. In addition, the “Ratio IC50” value with Hepatitis C virus [8] worked out at 4; with Hepatitis C virus [11] it was 8. Further, the inhibition entry in data set [5], in data set [9] and in data set [10] was “inactive” each time. Also, the concentration giving a half-maximal response (EC50) with Hepatitis C virus [13] was 3000 nM. Besides, the IC50 in [14] was 32 nM.

In [12], `Cc1ncccc1C(=O)Nc1ccc(C(C)C)cc1N1CCN(c2ncnc3ccsc23)CC1` registered a CC50 at 72 h of 15000 nM. Also, the Ratio IC50 in the data set with Hepacivirus hominis [1] was 14; in the data set with Hepacivirus hominis [2], 140; in the data set on Hepatitis C virus [3], 1; in the data set on Hepatitis C virus [4], 21; in the data set with Hepatitis C virus [6], greater than 300; with Hepatitis C virus [7] it was 1. The results for the “Ratio IC50” value with Hepatitis C virus [8] and in the data set on Hepatitis C virus [11] were 3 and 4, respectively. Further, the inhibition result (in data set [5]; with Hepatitis C virus [15]; in data set [9]; in data set [10]) was “inactive” throughout. In the data set with Hepatitis C virus [13], the EC50 was found to be 700 nM. Moreover, the IC50 in data set [14] stood at 14 nM. In data set [16], the “Ratio CC50/EC50” value was greater than 20. Moreover, the inhibition result in the data set on Hepatitis C virus [17] was “Active”.

On to `CC(C)(C)CC[C@@]1(C)CC(C2=NS(=O)(=O)c3cc(NS(C)(=O)=O)ccc3N2)=C(O)c2ccccc21`, for which the Ratio IC50 in the data set on Hepacivirus hominis [1] was found to be 1; in the data set with Hepacivirus hominis [2], 1; in the data set on Hepatitis C virus [3], 1; with Hepatitis C virus [4], 1; with Hepatitis C virus [6], 3; with Hepatitis C virus [7], 1. In addition, the “Ratio IC50” value with Hepatitis C virus [8] was found to be 1; with Hepatitis C virus [11], 100. For the same compound, the inhibition entry in data set [5], in data set [9] and in data set [10] was “inactive” throughout.

`Cc1ncccc1C(=O)Nc1ccc(C(C)C)cc1N1CCN(c2cnccn2)CC1` displayed a half-maximal cytotoxic concentration (CC50) at 72 h in data set [12] of 22000 nM. The EC50 in the data set with Hepatitis C virus [13] is 2800 nM. In data set [14], the IC50 was determined as 520 nM. For the same compound, the “Ratio CC50/EC50” value in [16] turned out to be 10.

What is called CC50 is the concentration that lowers cell viability or growth by half. What is called EC50 is the concentration that produces a half-maximal response. The term IC50 denotes the concentration needed to halve the response being measured.
